Series [1] deals with L1210. The series is described as follows: In vitro antitumor activity in the culture media (that produced 50% inhibition of the L1210 leukemia cell growth as compared to the untreated cells). As to conditions: Mus musculus, read-out: ID50 (the source's name). In kind it is functional. The procedure, abridged:
(§1)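 L1210 or P388 cells kept in RPMI-1640 with 10% heat-inactivated fetal calf serum and seeded in tubes at 5 × 10⁴ cells/mL. Grown with compound at 4-5 log doses for 48 h at 37 °C. Cells counted electronically, growth expressed as % of untreated control tubes, and the dose giving 50% growth inhibition (ID₅₀) determined.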

The test system of series [2] is P388. Nature of the series: In vitro antitumor activity in the culture media (that produced 50% inhibition of the P388 leukemia cell growth as compared to the untreated cells); Inhibition at 10E-5. In kind it is functional, Mus musculus.
Series [3] relates to Vesicular stomatitis virus. Nature of the series: In vitro antiviral activity (virus ratings (VR)) determined by comparing CPE development in drug-treated cells (T) and Vesicular stomatitis virus control cells. It is filed as functional.
The subject of series [4] is Human respirovirus 3. The series is described as follows: In vitro antiviral activity (virus ratings (VR)) determined by comparing CPE development in drug-treated cells (T) and Parainfluenza type 3 virus control cells. It is filed as functional.
In the next series the test system is Vaccinia virus. The series is described as follows: In vitro antiviral activity (virus ratings (VR)) determined by comparing CPE development in drug-treated cells (T) and Vaccinia virus control cells. In kind it is functional, Orthopoxvirus vaccinia.
Another series has as its system Human alphaherpesvirus 1. Nature of the series: In vitro antiviral activity (virus ratings (VR)) determined by comparing CPE development in drug-treated cells (T) and HSV-1 virus control cells. In kind it is functional.
Series [5] concerns P388. The series is described as follows: In vitro antitumor activity in the culture media (that produced 50% inhibition of the P388 leukemia cell growth as compared to the untreated cells). It is filed as functional. As to conditions: Mus musculus, read-out: ID50 (the source's name). A digest of the protocol: as §1
Series [6] in a line: Toxic level was evaluated; None. In kind it is ADME.
Series [7] deals with P388. The series is described as follows: In vitro antitumor activity in the culture media (that produced 50% inhibition of the P388 leukemia cell growth as compared to the untreated cells); Inhibition at 10E-4. It is filed as functional, Mus musculus.
In series [8] the test system is Human respirovirus 3. Nature of the series: In vitro antiviral activity (virus ratings (VR)) determined by comparing CPE development in drug-treated cells (T) and Parainfluenza type 3 virus control cells. It is filed as functional.
For series [9], the system named is P388. The series is described as follows: In vitro antitumor activity in the culture media (that produced 50% inhibition of the P388 leukemia cell growth as compared to the untreated cells); b=Inactive at 10E-4 M. As to conditions: Mus musculus. In kind it is functional, cell-based. A digest of the protocol: (§2)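 L1210 leukemia and P388 lymphoid neoplasm cells kept in RPMI-1640 with 10% heat-inactivated fetal calf serum. Seeded at 5 × 10⁴ cells/mL, then grown 48 h at 37 °C with compound at 4-5 log doses. Growth counted by Coulter counter and expressed as % of control tubes. ID50 is the dose giving 50% growth inhibition.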

The test system of series [10] is Vesicular stomatitis virus. Nature of the series: In vitro antiviral activity (virus ratings (VR)) determined by comparing CPE development in drug-treated cells (T) and VSV virus control cells. In kind it is functional.
In series [11] the test system is L1210. Nature of the series: In vitro antitumor activity in the culture media (that produced 50% inhibition of the L1210 leukemia cell growth as compared to the untreated cells); b=Inactive at 10E-4 M. As to conditions: Mus musculus. It is filed as functional, cell-based. The procedure, abridged: as §2
In series [12] the test system is P388. Nature of the series: In vitro antitumor activity in the culture media (that produced 50% inhibition of the P388 leukemia cell growth as compared to the untreated cells); b=Inactive at 10E-4. In kind it is functional, cell-based. The following applies: Mus musculus. A digest of the protocol:
as §2

For series [13], the system named is L1210. Nature of the series: In vitro antitumor activity in the culture media (that produced 50% inhibition of the L1210 leukemia cell growth as compared to the untreated cells); Inhibition at 10E-5. It is filed as functional, Mus musculus.

Activity calls are given as the source filed them. The calls are words filed in the database; no cut-off is given here.

Ten compounds from ChEMBL document CHEMBL1122625, “Synthesis and antiviral/antitumor activities of certain 3-deazaguanine nucleosides and nucleotides” (J Med Chem, 1984) can be followed below.

Turning to `Nc1cc2ncn([C@@H]3C[C@H](O)[C@@H](CO)O3)c2c(O)n1`, the IC50 with L1210 [1] is 80 µM. For the same compound, the Inhibition – broadly, the change of the read-out against control, counted positive when it falls – in the series with P388 [2] was 31%. Also, the Virus rating in series [3] amounted to 0.35; with Human respirovirus 3 [4] it was 0.22; in the series with Vaccinia virus it was 1.18; in the series on Human alphaherpesvirus 1, 0.3.
With `Nc1cc2c(ncn2[C@@H]2O[C@@H]3COP(=O)(O)O[C@H]3[C@H]2O)c(O)n1`, the IC50 with L1210 [1] came to 4.1 µM; in the series with P388 [5] it was 45 µM. Moreover, the Virus rating in series [3] was 1; in the series with Human respirovirus 3 [4] it was 0.62; in the series with Vaccinia virus, 1.15; in the series with Human alphaherpesvirus 1, 1.02.
Regarding `Nc1cc2c(ncn2[C@H]2C[C@H](O)[C@@H](CO)O2)c(O)n1`, the figures for the IC50 in the series on L1210 [1] and in the series with P388 [5] were 20 µM and 42 µM, respectively. In addition, the Virus rating is reported as 1.03 in series [3], 1.45 in the series on Human respirovirus 3 [4], 1.72 with Vaccinia virus and 1.28 in the series on Human alphaherpesvirus 1. Also, the Toxic level result in [6] is “Not Active”.
Take `Nc1cc2[nH]cnc2c(=O)[nH]1` [DEZAGUANINE]: the IC50 in the series on L1210 [1] was 62 µM. This compound gave an Inhibition in the series with P388 [7] of 39%. Also, the Virus rating amounted to 0.98 with Human respirovirus 3 [8], 1.55 in series [3], 1.55 with Vaccinia virus and 1.4 in the series on Human alphaherpesvirus 1.
Turning to `Nc1cc2c(ncn2C2O[C@H](CO)[C@@H](O)[C@H]2O)c(=O)n1N` (some centres not stated), the ID50 result in the series on P388 [9] and with L1210 [11] was “Inactive at 10^-4M” each time. For the same compound, the Virus rating in series [10] is 0.45; with Human respirovirus 3 [4], 0.3; in the series with Vaccinia virus it was 1.25; in the series with Human alphaherpesvirus 1, 0.25.
For `Nc1cc2c(ncn2[C@@H]2C[C@H](O)[C@@H](CO)O2)c(O)n1`, the ID50 result in the series with P388 [12] was “Inactive at 10^-4M”. Moreover, the Virus rating in [3] amounted to 0.8; in the series with Human respirovirus 3 [4], 0.7; with Vaccinia virus, 1.65; with Human alphaherpesvirus 1 it was 1. Also, the Inhibition in the series on L1210 [13] is reported as 45%. In addition, in series [6], the Toxic level entry is “Not Active”.
Consider `Nc1cc2ncn([C@H]3C[C@H](O)[C@@H](CO)O3)c2c(O)n1`, for which the ID50 result with P388 [9] and in the series on L1210 [11] was “Inactive at 10^-4M” each time. Moreover, the Virus rating with Human respirovirus 3 [8] worked out at 0.92; in series [3], 1.06; in the series on Vaccinia virus, 1.42; in the series on Human alphaherpesvirus 1, 0.8. In addition, the Toxic level entry in series [6] is on record as “Not Active”.
As for `Nc1cc2c(ncn2[C@@H]2O[C@H](CO)[C@@H](O)[C@H]2O)c(=O)[nH]1`, the IC50 came to 18 µM in the series on L1210 [1] and 16 µM in the series with P388 [5]. Also, the Virus rating was determined as 1.5 in [3], 1.18 in the series on Human respirovirus 3 [4], 1.5 in the series on Vaccinia virus and 1.4 in the series with Human alphaherpesvirus 1.
`NC(=O)c1ncn([C@@H]2O[C@H](CO)[C@@H](O)[C@H]2O)n1` [RIBAVIRIN]: the Virus rating in [3] worked out at 0.8; with Human respirovirus 3 [4], 1.3; in the series with Vaccinia virus it was 1.2; in the series on Human alphaherpesvirus 1, 0.6. In addition, the Toxic level entry in series [6] is recorded as “Not Active”.
As for `NNc1cc2ncnc-2c(O)n1N`, the IC50 amounted to 35 µM in the series on L1210 [1] and 62 µM in the series on P388 [5]. Further, the Virus rating in series [3] is recorded as 0; with Human respirovirus 3 [4], 0.03; with Vaccinia virus, 0.15; in the series with Human alphaherpesvirus 1 it was 0.05.
